Results from ChEMBL document CHEMBL2086239, “Synthesis and biological evaluation of combretastatin-amidobenzothiazole conjugates as potential anticancer agents” (Eur J Med Chem, 2012).
Calls of active or inactive are those of the source. No cut-off for these calls is given here.

Experiments:
Assay type in all cases: functional
NCI-H226 = test: Growth inhibition of human NCI-H226 cells after 48 hrs by SRB assay; settings: NCI-H226, 48 h
Procedure, shortened: (§1)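 NCI 60-cell-line screen: after preliminary screening, tested at five dose concentrations on 59 human tumour lines covering leukemia, lung, colon, CNS, melanoma, ovarian, renal, prostate and breast.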

UACC-257 = test: Growth inhibition of human UACC257 cells after 48 hrs by SRB assay; settings: UACC-257, 48 h
Procedure, shortened: (§2)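 NCI 60-cell-line panel, five-dose testing after preliminary screen; sulforhodamine B protein assay in DMEM with 10% FBS, 37 °C, 5% CO2, 100% humidity. Cells seeded and incubated 24 h before compound addition, then exposed 48 h. Absorbance read at 560 nm; growth percentage relative to control wells; GI50 taken as concentration giving 50% growth inhibition.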

HCC 2998 = test: Growth inhibition of human HCC2998 cells after 48 hrs by SRB assay; settings: HCC 2998, 48 h; procedure, shortened: as §1
SN12C = test: Growth inhibition of human SN12C cells after 48 hrs by SRB assay; procedure, shortened: as §2
SK-OV-3 = test: Growth inhibition of human SKOV3 cells after 48 hrs by SRB assay; settings: SK-OV-3, 48 h; procedure, shortened: as §2
MCF7 [1] = test: Cell cycle arrest in human MCF7 cells assessed as accumulation at G2/M phase at 4 uM after 24 hrs by FACS analysis (reference value: 34.88%)
SR = test: Growth inhibition of human SR cells after 48 hrs by SRB assay; procedure, shortened: as §2
UO-31 = test: Growth inhibition of human UO31 cells after 48 hrs by SRB assay; settings: UO-31, 48 h; procedure, shortened: as §2
OVCAR-4 = test: Growth inhibition of human OVCAR4 cells after 48 hrs by SRB assay; settings: OVCAR-4, 48 h; procedure, shortened: as §1
IGROV-1 = test: Growth inhibition of human IGROV1 cells after 48 hrs by SRB assay; settings: IGROV-1, 48 h; procedure, shortened: as §1
SF-268 = test: Growth inhibition of human SF268 cells after 48 hrs by SRB assay; settings: SF-268, 48 h; procedure, shortened: as §1
T47D = test: Growth inhibition of human T47D cells after 48 hrs by SRB assay; procedure, shortened: as §2
MCF7 [2] = test: Cell cycle arrest in human MCF7 cells assessed as accumulation at S phase at 4 uM after 24 hrs by FACS analysis (reference value: 6.79%)
IMR-32 = test: Cytotoxicity against human IMR32 cells after 48 hrs assessed as inhibition of cell growth at 10 uM after 48 hrs by SRB assay relative to control; settings: IMR-32, 48 h, read-out: GI
Procedure, shortened: (§3)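 SRB protein assay in DMEM with 10% FBS at 37 °C, 5% CO2, 100% relative humidity. Cells seeded in 96-well plates, incubated 24 h, then exposed to drug at 10 µM for 48 h and processed per standard protocol. Absorbance read at 560 nm; growth percentage calculated for test wells relative to control wells.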

HOP-62 = test: Growth inhibition of human HOP62 cells after 48 hrs by SRB assay; settings: HOP-62, 48 h; procedure, shortened: as §1
RXF 393 = test: Growth inhibition of human RXF393 cells after 48 hrs by SRB assay; settings: RXF 393, 48 h; procedure, shortened: as §1
M14 = test: Growth inhibition of human M14 cells after 48 hrs by SRB assay; settings: M14, 48 h; procedure, shortened: as §1
NCI-H322M = test: Growth inhibition of human NCI-H322M cells after 48 hrs by SRB assay; procedure, shortened: as §1
SK-MEL-28 = test: Growth inhibition of human SK-MEL-28 cells after 48 hrs by SRB assay; settings: SK-MEL-28, 48 h; procedure, shortened: as §2
MCF7 [3] = test: Cell cycle arrest in human MCF7 cells assessed as accumulation at G1 phase at 4 uM after 24 hrs by FACS analysis (reference value: 58.33%)
SNB-19 = test: Growth inhibition of human SNB19 cells after 48 hrs by SRB assay; settings: SNB-19, 48 h; procedure, shortened: as §2
SF-295 = test: Growth inhibition of human SF295 cells after 48 hrs by SRB assay; settings: SF-295, 48 h; procedure, shortened: as §2
HOP-92 = test: Growth inhibition of human HOP92 cells after 48 hrs by SRB assay; settings: HOP-92, 48 h; procedure, shortened: as §1
DU-145 = test: Growth inhibition of human DU145 cells after 48 hrs by SRB assay; settings: DU-145, 48 h; procedure, shortened: as §1
EKVX = test: Growth inhibition of human EKVX cells after 48 hrs by SRB assay; procedure, shortened: as §1
ACHN = test: Growth inhibition of human ACHN cells after 48 hrs by SRB assay; procedure, shortened: as §1
SF-539 = test: Growth inhibition of human SF539 cells after 48 hrs by SRB assay; settings: SF-539, 48 h; procedure, shortened: as §2
MDA-MB-468 = test: Growth inhibition of human MDA-MB-468 cells after 48 hrs by SRB assay; procedure, shortened: as §1
UACC-62 = test: Growth inhibition of human UACC62 cells after 48 hrs by SRB assay; settings: UACC-62, 48 h; procedure, shortened: as §2
CAKI-1 = test: Growth inhibition of human Caki1 cells after 48 hrs by SRB assay; settings: CAKI-1, 48 h; procedure, shortened: as §1
HT-29 = test: Growth inhibition of human HT-29 cells after 48 hrs by SRB assay; settings: HT-29, 48 h; procedure, shortened: as §1
A549 = test: Growth inhibition of human A549 cells after 48 hrs by SRB assay; settings: A549, 48 h; procedure, shortened: as §1
U-251 = test: Growth inhibition of human U251cells after 48 hrs by SRB assay; settings: U-251, 48 h; procedure, shortened: as §2
BT-549 = test: Growth inhibition of human BT549 cells after 48 hrs by SRB assay; settings: BT-549, 48 h; procedure, shortened: as §1
COLO 205 [4] = test: Growth inhibition of human COLO205 cells after 48 hrs by SRB assay; settings: COLO 205, 48 h; procedure, shortened: as §1
RPMI-8226 = test: Growth inhibition of human RPMI8226 cells after 48 hrs by SRB assay; settings: RPMI-8226, 48 h; procedure, shortened: as §1
TK-10 = test: Growth inhibition of human TK10 cells after 48 hrs by SRB assay; settings: TK-10, 48 h; procedure, shortened: as §2
COLO 205 [5] = test: Cytotoxicity against human COLO205 cells after 48 hrs assessed as inhibition of cell growth at 10 uM after 48 hrs by SRB assay relative to control; settings: COLO 205, 48 h, read-out: GI; procedure, shortened: as §3
THP-1 = test: Cytotoxicity against human THP1 cells after 48 hrs assessed as inhibition of cell growth at 10 uM after 48 hrs by SRB assay relative to control; settings: THP-1, 48 h, read-out: GI; procedure, shortened: as §3
CCRF-CEM = test: Growth inhibition of human CCRF-CEM cells after 48 hrs by SRB assay; procedure, shortened: as §1
PC-3 = test: Growth inhibition of human PC3 cells after 48 hrs by SRB assay; settings: PC-3, 48 h; procedure, shortened: as §1
KM12 = test: Growth inhibition of human KM12 cells after 48 hrs by SRB assay; settings: KM12, 48 h; procedure, shortened: as §1
MDA-MB-435 = test: Growth inhibition of human MDA-MB-435 cells after 48 hrs by SRB assay; settings: MDA-MB-435, 48 h; procedure, shortened: as §1

COc1ccc(/C=C\c2cc(OC)c(OC)c(OC)c2)cc1O [COMBRETASTATIN A4]
GI50 (NCI-H226): 3 nM | GI50 (UACC-257): 3 nM | GI50 (HCC 2998): 63 nM | GI50 (SN12C): 6 nM | GI50 (SK-OV-3): 63 nM | Activity (MCF7 [1]): 61.23% | GI50 (SR): 3 nM | GI50 (UO-31): 19 nM | GI50 (OVCAR-4): 15 nM | GI50 (IGROV-1): 15 nM | GI50 (SF-268): 6 nM | GI50 (T47D): 10000 nM | Activity (MCF7 [2]): 14.27% | inhibition of growth at 10 µM (IMR-32): 89% | GI50 (HOP-62): 2 nM | GI50 (RXF 393): 2 nM | GI50 (M14): 2 nM | GI50 (NCI-H322M): 3 nM | GI50 (SK-MEL-28): 7 nM | Activity (MCF7 [3]): 24.5% | GI50 (SNB-19): 3 nM | GI50 (SF-295): 3 nM | GI50 (HOP-92): 2 nM | GI50 (DU-145): 1 nM | GI50 (EKVX): 79 nM | GI50 (ACHN): 6 nM | GI50 (SF-539): 2 nM | GI50 (MDA-MB-468): inactive | GI50 (UACC-62): 5 nM | GI50 (CAKI-1): 25 nM | GI50 (HT-29): 100 nM | GI50 (A549): 15 nM | GI50 (U-251): 7 nM | GI50 (BT-549): 10000 nM | GI50 (COLO 205 [4]): 100 nM | GI50 (RPMI-8226): 3 nM | GI50 (TK-10): 100 nM | inhibition of growth at 10 µM (COLO 205 [5]): 63% | inhibition of growth at 10 µM (THP-1): 87% | GI50 (CCRF-CEM): 2 nM | GI50 (PC-3): 1 nM | GI50 (KM12): 5 nM | GI50 (MDA-MB-435): 1 nM

COc1ccc(/C=C\c2cc(OC)c(OC)c(OC)c2)cc1OCC(=O)Nc1ccc2nc(C)sc2c1
GI50 (NCI-H226): 2750 nM | GI50 (UACC-257): 1730 nM | GI50 (HCC 2998): 6900 nM | GI50 (SN12C): 3530 nM | GI50 (SK-OV-3): 5270 nM | Activity (MCF7 [1]): 37.09% | GI50 (SR): 2930 nM | GI50 (UO-31): 2410 nM | GI50 (OVCAR-4): 2640 nM | GI50 (IGROV-1): 3720 nM | GI50 (SF-268): 3610 nM | GI50 (T47D): 9410 nM | Activity (MCF7 [2]): 7.71% | inhibition of growth at 10 µM (IMR-32): 62% | GI50 (HOP-62): 3090 nM | GI50 (RXF 393): 5060 nM | GI50 (M14): 3380 nM | GI50 (NCI-H322M): 6740 nM | GI50 (SK-MEL-28): 3220 nM | Activity (MCF7 [3]): 55.2% | GI50 (SNB-19): 3890 nM | GI50 (SF-295): 2450 nM | GI50 (HOP-92): 2380 nM | GI50 (DU-145): 3810 nM | GI50 (EKVX): 4050 nM | GI50 (ACHN): 3120 nM | GI50 (SF-539): 2560 nM | GI50 (MDA-MB-468; MDA-MB-468, 48 h): 2390 nM | GI50 (UACC-62): 2190 nM | GI50 (CAKI-1): 2190 nM | GI50 (HT-29): 3310 nM | GI50 (A549): 2100 nM | GI50 (U-251): 3590 nM | GI50 (BT-549): 3050 nM | GI50 (COLO 205 [4]): 4400 nM | GI50 (RPMI-8226): 1980 nM | GI50 (TK-10): 4210 nM | inhibition of growth at 10 µM (COLO 205 [5]): 17% | inhibition of growth at 10 µM (THP-1): 59% | GI50 (CCRF-CEM): 3410 nM | GI50 (PC-3): 2800 nM | GI50 (KM12): 3790 nM | GI50 (MDA-MB-435): 2130 nM
